In brackets after ≈: the same amount, converted by molar mass.
Assays:
MCF7 = assay: Cytotoxicity against human MCF7 cells assessed as cell growth after 2 days by sulforhodamine B assay; format: functional; settings: MCF7, 48 h
Procedure, shortened: (§1)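 NCI cell lines were run by the Monks method: cells were plated with compounds from DMSO stocks and incubated 2 days at 37 °C in 5% CO2, in duplicate. Cells were fixed with cold TCA, stained with 0.4% SRB, and the bound dye was solubilized in 10 mM tris-base and read at 515 nm. The zero-day control was subtracted, and GI50 was taken from the curves.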

NCI-H460 = assay: Cytotoxicity against human H460 cells assessed as cell growth after 2 days by sulforhodamine B assay; format: functional; settings: NCI-H460, 48 h; procedure, shortened: as §1
SF-268 = assay: Cytotoxicity against human SF268 cells assessed as cell growth after 2 days by sulforhodamine B assay; format: functional; settings: SF-268, 48 h; procedure, shortened: as §1
[1] = Cytotoxicity against human erythrocytes assessed as hemolysis by spectrometric analysis; format: cell-based, Erythrocyte
Procedure, shortened: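 Human heparinized red blood cells were washed in PBS at pH 7.0 and suspended at 4% in sterile 5% glucose. Compounds from DMSO stocks were diluted in 5% glucose to final concentrations of 250 to 0.24 µg/ml and incubated with the cells at 37 °C. Released hemoglobin was read at 540 nm. HC50 is the concentration giving 50% lysis relative to the drug-free value.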

Candida albicans = assay: Antifungal activity against Candida albicans ATCC 10213; format: functional
Procedure, shortened: (§2)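 CLSI M27-A3 broth microdilution in RPMI-1640 buffered to pH 7.0 with MOPS. Inoculum 1-5 × 10^3 CFU/mL. Compound twofold dilutions from 250 to 0.24 µg/ml, final DMSO <1%. Incubated at 35 °C in a moist, dark chamber and read at 48 h. MIC is the lowest concentration giving total growth inhibition. For MFC, 5 µL from clear wells was plated in duplicate on SDA; MFC is the lowest concentration with no growth.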

Candida tropicalis = assay: Antifungal activity against Candida tropicalis C 131 2000; format: functional; procedure, shortened: as §2
Saccharomyces cerevisiae = assay: Antifungal activity against Saccharomyces cerevisiae ATCC 9763; format: functional; procedure, shortened: as §2
Cryptococcus neoformans = assay: Antifungal activity against Cryptococcus neoformans ATCC 32264; format: functional; procedure, shortened: as §2
Aspergillus fumigatus = assay: Antifungal activity against Aspergillus fumigatus ATCC 26934; format: functional
Procedure, shortened: (§3)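 Broth microdilution per CLSI M38-A2 in RPMI-1640 with MOPS at pH 7.0. Inoculum 1-5 × 10^3 CFU/mL, with twofold compound dilutions spanning 250-0.24 µg/ml (final DMSO <1%). Plates incubated at 35 °C, moist and dark, and read when the control fungus had grown. MIC is total growth inhibition. MFC comes from subculturing clear wells in duplicate onto SDA.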

Aspergillus flavus = assay: Antifungal activity against Aspergillus flavus ATCC 9170; format: functional; procedure, shortened: as §3
Aspergillus niger = assay: Antifungal activity against Aspergillus niger ATCC 9029; format: functional; procedure, shortened: as §3
Nannizzia gypsea = assay: Antifungal activity against Microsporum gypseum C 115 2000; format: functional
Procedure, shortened: (§4)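 Dermatophytes tested by CLSI M38-A2 microdilution in MOPS-buffered RPMI-1640 at pH 7.0. Inoculum 1-5 × 10^3 CFU/mL; compounds 250 to 0.24 µg/ml in twofold steps, final DMSO <1%. Incubated at 28 °C in a moist, dark chamber and read according to control growth. MIC is the lowest concentration with complete inhibition. MFC is the lowest concentration with no growth after duplicate subculture on SDA.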

Trichophyton rubrum = assay: Antifungal activity against Trichophyton rubrum C 113 2000; format: functional; procedure, shortened: as §4
[2] = test system: Trichophyton mentagrophytes; assay: Antifungal activity against Trichophyton mentagrophytes ATCC 9972; format: functional; procedure, shortened: as §4

SMILES | MIC (Candida albicans) [µg/mL] | MIC (Candida tropicalis) [µg/mL] | MIC (Saccharomyces cerevisiae) [µg/mL] | MIC (Cryptococcus neoformans) [µg/mL] | MIC (Aspergillus fumigatus) [µg/mL] | MIC (Aspergillus flavus) [µg/mL] | MIC (Aspergillus niger) [µg/mL] | MIC (Nannizzia gypsea) [µg/mL] | GI50 (MCF7) [µg/mL] | GI50 (NCI-H460) [µg/mL] | GI50 (SF-268) [µg/mL] | HC50 [1] [µg/mL] | MFC (Candida albicans) [µg/mL] | MFC (Candida tropicalis) [µg/mL] | MFC (Saccharomyces cerevisiae) [µg/mL] | MFC (Cryptococcus neoformans) [µg/mL] | MFC (Aspergillus fumigatus) [µg/mL] | MFC (Aspergillus flavus) [µg/mL] | MFC (Aspergillus niger) [µg/mL] | MFC (Nannizzia gypsea) [µg/mL] | other results
COc1ccc(N2C(=O)C=CC2=O)cc1 | 62.5 (≈ 308 µM) | 62.5 (≈ 308 µM) | 31.2 (≈ 154 µM) | 15.6 (≈ 76.9 µM) | 62.5 (≈ 308 µM) | 62.5 (≈ 308 µM) | 31.2 (≈ 154 µM) | 3.9 (≈ 19.2 µM) | > 10 | > 10 | > 10 | > 250 | 125 (≈ 615 µM) | 125 (≈ 615 µM) | 62.5 (≈ 308 µM) | 15.6 (≈ 76.9 µM) | 125 (≈ 615 µM) | 125 (≈ 615 µM) | 62.5 (≈ 308 µM) | 7.81 (≈ 38.4 µM) | MFC (Trichophyton rubrum): 3.9 µg/mL (≈ 19.2 µM); MIC (Trichophyton rubrum): 3.9 µg/mL (≈ 19.2 µM); MFC [2]: 7.81 µg/mL (≈ 38.4 µM); MIC [2]: 3.9 µg/mL (≈ 19.2 µM)
Cc1ccccc1N1C(=O)C=CC1=O | 15.6 (≈ 83.5 µM) | 15.6 (≈ 83.5 µM) | 7.81 (≈ 41.7 µM) | 7.81 (≈ 41.7 µM) | 62.5 (≈ 334 µM) | 62.5 (≈ 334 µM) | 15.6 (≈ 83.5 µM) | 3.9 (≈ 20.8 µM) | > 10 | > 10 | > 10 | > 250 | 15.6 (≈ 83.5 µM) | 31.2 (≈ 167 µM) | 7.81 (≈ 41.7 µM) | 7.81 (≈ 41.7 µM) | 125 (≈ 668 µM) | 62.5 (≈ 334 µM) | 62.5 (≈ 334 µM) | 7.81 (≈ 41.7 µM) | MFC (Trichophyton rubrum): 3.9 µg/mL (≈ 20.8 µM); MIC (Trichophyton rubrum): 1.95 µg/mL (≈ 10.4 µM); MFC [2]: 3.9 µg/mL (≈ 20.8 µM); MIC [2]: 1.95 µg/mL (≈ 10.4 µM)
Cc1ccc(N2C(=O)C=CC2=O)cc1 | 15.6 (≈ 83.5 µM) | 15.6 (≈ 83.5 µM) | 3.9 (≈ 20.8 µM) | 3.9 (≈ 20.8 µM) | 31.2 (≈ 167 µM) | 15.6 (≈ 83.5 µM) | 15.6 (≈ 83.5 µM) | 1.95 (≈ 10.4 µM) | > 10 | > 10 | > 10 | > 250 | 31.2 (≈ 167 µM) | 31.2 (≈ 167 µM) | 7.81 (≈ 41.7 µM) | 7.81 (≈ 41.7 µM) | 62.5 (≈ 334 µM) | 15.6 (≈ 83.5 µM) | 31.2 (≈ 167 µM) | 3.9 (≈ 20.8 µM) | MFC (Trichophyton rubrum): 3.9 µg/mL (≈ 20.8 µM); MIC (Trichophyton rubrum): 1.95 µg/mL (≈ 10.4 µM); MFC [2]: 7.81 µg/mL (≈ 41.7 µM); MIC [2]: 1.95 µg/mL (≈ 10.4 µM)

The next lines start with results.

MIC (Candida albicans) [µg/mL] | MIC (Candida tropicalis) [µg/mL] | MIC (Saccharomyces cerevisiae) [µg/mL] | MIC (Cryptococcus neoformans) [µg/mL] | MIC (Aspergillus fumigatus) [µg/mL] | MIC (Aspergillus flavus) [µg/mL] | MIC (Aspergillus niger) [µg/mL] | MIC (Nannizzia gypsea) [µg/mL] | SMILES | GI50 (MCF7) [µg/mL] | GI50 (NCI-H460) [µg/mL] | GI50 (SF-268) [µg/mL] | HC50 [1] [µg/mL] | MFC (Candida albicans) [µg/mL] | MFC (Candida tropicalis) [µg/mL] | MFC (Saccharomyces cerevisiae) [µg/mL] | MFC (Cryptococcus neoformans) [µg/mL] | MFC (Aspergillus fumigatus) [µg/mL] | MFC (Aspergillus flavus) [µg/mL] | MFC (Aspergillus niger) [µg/mL] | MFC (Nannizzia gypsea) [µg/mL] | other results
15.6 (≈ 67 µM) | 15.6 (≈ 67 µM) | 7.81 (≈ 33.5 µM) | 7.81 (≈ 33.5 µM) | 31.2 (≈ 134 µM) | 62.5 (≈ 268 µM) | 15.6 (≈ 67 µM) | 3.9 (≈ 16.7 µM) | COc1ccc(N2C(=O)C=CC2=O)c(OC)c1 | > 10 | > 10 | > 10 | > 250 | 15.6 (≈ 67 µM) | 15.6 (≈ 67 µM) | 7.81 (≈ 33.5 µM) | 7.81 (≈ 33.5 µM) | 62.5 (≈ 268 µM) | 125 (≈ 536 µM) | 62.5 (≈ 268 µM) | 7.81 (≈ 33.5 µM) | MFC (Trichophyton rubrum): 7.81 µg/mL (≈ 33.5 µM); MIC (Trichophyton rubrum): 3.9 µg/mL (≈ 16.7 µM); MFC [2]: 3.9 µg/mL (≈ 16.7 µM); MIC [2]: 3.9 µg/mL (≈ 16.7 µM)
31.2 (≈ 144 µM) | 31.2 (≈ 144 µM) | 7.81 (≈ 36 µM) | 7.81 (≈ 36 µM) | 62.5 (≈ 288 µM) | 62.5 (≈ 288 µM) | 62.5 (≈ 288 µM) | 1.95 (≈ 8.98 µM) | O=C1C=CC(=O)N1c1ccc2c(c1)OCO2 | > 10 | > 10 | > 10 | > 250 | 62.5 (≈ 288 µM) | 62.5 (≈ 288 µM) | 15.6 (≈ 72 µM) | 15.6 (≈ 72 µM) | 125 (≈ 576 µM) | 125 (≈ 576 µM) | 125 (≈ 576 µM) | 1.95 (≈ 8.98 µM) | MFC (Trichophyton rubrum): 3.9 µg/mL (≈ 18 µM); MIC (Trichophyton rubrum): 1.95 µg/mL (≈ 8.98 µM); MFC [2]: 3.9 µg/mL (≈ 18 µM); MIC [2]: 1.95 µg/mL (≈ 8.98 µM)
15.6 (≈ 76.9 µM) | 15.6 (≈ 76.9 µM) | 3.9 (≈ 19.2 µM) | 3.9 (≈ 19.2 µM) | 31.2 (≈ 154 µM) | 31.2 (≈ 154 µM) | 31.2 (≈ 154 µM) | 3.9 (≈ 19.2 µM) | COc1cccc(N2C(=O)C=CC2=O)c1 | > 10 | > 10 | > 10 | > 250 | 62.5 (≈ 308 µM) | 62.5 (≈ 308 µM) | 7.81 (≈ 38.4 µM) | 7.81 (≈ 38.4 µM) | 62.5 (≈ 308 µM) | 62.5 (≈ 308 µM) | 62.5 (≈ 308 µM) | 7.81 (≈ 38.4 µM) | MFC (Trichophyton rubrum): 3.9 µg/mL (≈ 19.2 µM); MIC (Trichophyton rubrum): 1.95 µg/mL (≈ 9.6 µM); MFC [2]: 3.9 µg/mL (≈ 19.2 µM); MIC [2]: 1.95 µg/mL (≈ 9.6 µM)
62.5 (≈ 334 µM) | 62.5 (≈ 334 µM) | 31.2 (≈ 167 µM) | 31.2 (≈ 167 µM) | 31.2 (≈ 167 µM) | 62.5 (≈ 334 µM) | 125 (≈ 668 µM) | 7.81 (≈ 41.7 µM) | CC1=CC(=O)N(c2ccccc2)C1=O | > 10 | > 10 | > 10 | > 250 | 125 (≈ 668 µM) | 125 (≈ 668 µM) | 125 (≈ 668 µM) | 62.5 (≈ 334 µM) | 62.5 (≈ 334 µM) | 125 (≈ 668 µM) | 250 (≈ 1340 µM) | 15.6 (≈ 83.5 µM) | MFC (Trichophyton rubrum): 15.6 µg/mL (≈ 83.5 µM); MIC (Trichophyton rubrum): 7.81 µg/mL (≈ 41.7 µM); MFC [2]: 62.5 µg/mL (≈ 334 µM); MIC [2]: 31.2 µg/mL (≈ 167 µM)

— ChEMBL document CHEMBL1772954, “Antifungal, cytotoxic and SAR studies of a series of N-alkyl, N-aryl and N-alkylphenyl-1,4-pyrrolediones and related compounds” (Bioorg Med Chem, 2011)
